Measured values from ChEMBL document CHEMBL4706568, “Some thermodynamic effects of varying nonpolar surfaces in protein-ligand interactions” (Eur J Med Chem, 2020).
Square brackets hold non-standard residues; d marks the D form. Peptide text beside a SMILES is read from it. * marks the point of attachment. pY = N[C@@H](Cc1ccc(OP(=O)(O)O)cc1)C(=O)O; NHPhenethyl = c1ccc(CCN*)cc1; Ac6c = NC1(C(=O)O)CCCCC1; NHBn = c1ccc(CN*)cc1

Experiments:
[1] = molecular target: Growth factor receptor-bound protein 2 (Homo sapiens) (UniProt P62993); assay: Binding affinity to Grb2-SH2 domain (53 to 163 residues) (unknown origin) expressed in Escherichia coli assessed as association constant by ITC analysis
Summary of the method: (§1)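 Grb2 SH2 residues 53–163 expressed in E. coli SG13009 (IPTG induction), purified by phosphotyrosine affinity, Q-Sepharose and size exclusion to isolate monomer. Protein diluted to 65–85 μM, ligand ~1 mM, both in 50 mM HEPES, 150 mM NaCl, pH 7.50. VP-ITC at 25 °C, ~35 injections of 7–9 μL ligand, buffer heats subtracted, n normalized to 1.00; ≥3 runs averaged.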

[2] = molecular target: Growth factor receptor-bound protein 2 (Homo sapiens) (UniProt P62993); assay: Binding affinity to Grb2-SH2 domain (53 to 163 residues) (unknown origin) expressed in Escherichia coli assessed as change in entropy by ITC analysis; summary of the method: as §1
[3] = molecular target: Growth factor receptor-bound protein 2 (Homo sapiens) (UniProt P62993); assay: Binding affinity to Grb2-SH2 domain (53 to 163 residues) (unknown origin) expressed in Escherichia coli assessed as change in enthalpy by ITC analysis; summary of the method: as §1
[4] = molecular target: Growth factor receptor-bound protein 2 (Homo sapiens) (UniProt P62993); assay: Binding affinity to Grb2-SH2 domain (53 to 163 residues) (unknown origin) expressed in Escherichia coli assessed as change in gibbs free energy by ITC analysis; summary of the method: as §1

Row | Ka [1] | -TdeltaS [2] [kcal/mol] | deltaH [3] [kcal/mol] | deltaG [4] [kcal/mol] | SMILES
1 | 1.6 10^7/M | -1.9 | -7.9 | -9.8 | CC(=O)N[C@@H](Cc1ccc(OP(=O)(O)O)cc1)C(=O)NC1(C(=O)N[C@@H](CC(N)=O)C(=O)NCCCC(C)C)CCCCC1
2 | 4 10^7/M | -1.7 | -8.6 | -10.3 | CC(=O)N[C@@H](Cc1ccc(OP(=O)(O)O)cc1)C(=O)NC1(C(=O)N[C@@H](CC(N)=O)C(=O)NCCCc2ccc(C)cc2)CCCCC1
3 | 1.9 10^7/M | -1.9 | -8 | -9.9 | CC(=O)N[C@@H](Cc1ccc(OP(=O)(O)O)cc1)C(=O)NC1(C(=O)N[C@@H](CC(N)=O)C(=O)NCCCC2CCCCC2)CCCCC1
4 | 4.7 10^7/M | -1.4 | -9.1 | -10.5 | CC(=O)N[C@@H](Cc1ccc(OP(=O)(O)O)cc1)C(=O)NC1(C(=O)N[C@@H](CC(N)=O)C(=O)NCCCc2ccc(Cl)cc2)CCCCC1
5 | 4.9 10^7/M | -0.2 | -10.2 | -10.4 | CC(=O)N[C@@H](Cc1ccc(OP(=O)(O)O)cc1)C(=O)NC1(C(=O)N[C@@H](CC(N)=O)C(=O)NCCCc2cn(C)c3ccccc23)CCCCC1
6 | 3.5 10^7/M | -1.2 | -9.1 | -10.3 | CC(=O)N[C@@H](Cc1ccc(OP(=O)(O)O)cc1)C(=O)NC1(C(=O)N[C@@H](CC(N)=O)C(=O)NCCCc2c[nH]c3ccccc23)CCCCC1

Further lines, the molecule ahead of its results:

Row | SMILES | Ka [1] | -TdeltaS [2] [kcal/mol] | deltaH [3] [kcal/mol] | deltaG [4] [kcal/mol]
7 | CC(=O)N[C@@H](Cc1ccc(OP(=O)(O)O)cc1)C(=O)NC1(C(=O)N[C@@H](CC(N)=O)C(=O)NCCCc2ccccc2)CCCCC1 | 2.6 10^7/M | -1.3 | -8.8 | -10.1
8 | CC(=O)N[C@@H](Cc1ccc(OP(=O)(O)O)cc1)C(=O)NC1(C(=O)N[C@@H](CC(N)=O)C(=O)NCCc2ccccc2)CCCCC1 (Ac-[pY]-[Ac6c]-Asn-NHPhenethyl) | 1.5 10^7/M | -2.1 | -7.7 | -9.8
9 | CC(=O)N[C@@H](Cc1ccc(OP(=O)(O)O)cc1)C(=O)NC1(C(=O)N[C@@H](CC(N)=O)C(=O)NCCCn2ccc3ccccc32)CCCCC1 | 2.7 10^7/M | -1 | -9.1 | -10.1
10 | CC(=O)N[C@@H](Cc1ccc(OP(=O)(O)O)cc1)C(=O)NC1(C(=O)N[C@@H](CC(N)=O)C(=O)NCCCCCc2ccccc2)CCCCC1 | 2.8 10^7/M | -2.3 | -7.9 | -10.2
11 | CC(=O)N[C@@H](Cc1ccc(OP(=O)(O)O)cc1)C(=O)NC1(C(=O)N[C@@H](CC(N)=O)C(=O)NCc2cn(C)c3ccccc23)CCCCC1 | 1.1 10^7/M | -2.8 | -6.7 | -9.5
12 | CC(=O)N[C@@H](Cc1ccc(OP(=O)(O)O)cc1)C(=O)NC1(C(=O)N[C@@H](CC(N)=O)C(=O)NCCCCC(C)C)CCCCC1 | 1.7 10^7/M | -2 | -7.8 | -9.8
13 | CC(=O)N[C@@H](Cc1ccc(OP(=O)(O)O)cc1)C(=O)NC1(C(=O)N[C@@H](CC(N)=O)C(=O)NCCc2cn(C)c3ccccc23)CCCCC1 | 2.4 10^7/M | -2 | -8.1 | -10.1
14 | CC(=O)N[C@@H](Cc1ccc(OP(=O)(O)O)cc1)C(=O)NC1(C(=O)N[C@@H](CC(N)=O)C(=O)NCCCCc2ccccc2)CCCCC1 | 1.5 10^7/M | -2.1 | -7.7 | -9.8
15 | CC(=O)N[C@@H](Cc1ccc(OP(=O)(O)O)cc1)C(=O)NC1(C(=O)N[C@@H](CC(N)=O)C(=O)NCc2ccccc2)CCCCC1 (Ac-[pY]-[Ac6c]-Asn-NHBn) | 1.2 10^7/M | -2.1 | -7.5 | -9.6
16 | CC(=O)N[C@@H](Cc1ccc(OP(=O)(O)O)cc1)C(=O)NC1(C(=O)N[C@@H](CC(N)=O)C(N)=O)CCCCC1 (Ac-[pY]-[Ac6c]-Asn-NH2) | 0.7 10^7/M | -0.8 | -8.5 | -9.3
17 | COc1ccc(CCCNC(=O)[C@H](CC(N)=O)NC(=O)C2(NC(=O)[C@H](Cc3ccc(OP(=O)(O)O)cc3)NC(C)=O)CCCCC2)cc1 | 5 10^7/M | -1.4 | -9.1 | -10.5
18 | CC(=O)N[C@@H](Cc1ccc(OP(=O)(O)O)cc1)C(=O)NC1(C(=O)N[C@@H](CC(N)=O)C(=O)NCCCc2cccc3ccccc23)CCCCC1 | 6 10^7/M | -1 | -9.6 | -10.6
